Assay [1] concerns the target Serotonin 2 (5-HT2) receptor (Rattus norvegicus, UniProt P30994+P08909+P14842). The experiment in a line: Displacement of [3H]spiroperidol from 5-hydroxytryptamine 2 receptor in rat brain. The format is tissue-based. A digest of the protocol:
(§1)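 Rat brain radioligand displacement binding. IC50 values (μM) were derived by nonlinear regression from four or five concentrations of compound.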

Assay [2] has as its target T1, Adrenergic receptor alpha-2 (Rattus norvegicus, UniProt P22086+P19328+P22909).
T1 sequence (P22086 whole entry): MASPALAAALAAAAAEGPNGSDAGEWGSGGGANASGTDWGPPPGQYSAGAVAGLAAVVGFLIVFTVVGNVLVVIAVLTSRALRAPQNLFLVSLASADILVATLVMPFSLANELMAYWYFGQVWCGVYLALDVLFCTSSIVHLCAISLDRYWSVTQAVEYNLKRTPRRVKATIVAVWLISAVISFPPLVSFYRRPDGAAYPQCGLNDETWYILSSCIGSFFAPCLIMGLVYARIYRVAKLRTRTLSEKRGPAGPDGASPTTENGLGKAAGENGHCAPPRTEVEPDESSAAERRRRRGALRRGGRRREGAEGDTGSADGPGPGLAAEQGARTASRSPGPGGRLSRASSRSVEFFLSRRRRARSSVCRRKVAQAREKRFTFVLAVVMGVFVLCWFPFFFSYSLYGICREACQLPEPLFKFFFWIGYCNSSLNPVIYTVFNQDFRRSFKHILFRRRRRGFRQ
T1 sequence (P19328 whole entry): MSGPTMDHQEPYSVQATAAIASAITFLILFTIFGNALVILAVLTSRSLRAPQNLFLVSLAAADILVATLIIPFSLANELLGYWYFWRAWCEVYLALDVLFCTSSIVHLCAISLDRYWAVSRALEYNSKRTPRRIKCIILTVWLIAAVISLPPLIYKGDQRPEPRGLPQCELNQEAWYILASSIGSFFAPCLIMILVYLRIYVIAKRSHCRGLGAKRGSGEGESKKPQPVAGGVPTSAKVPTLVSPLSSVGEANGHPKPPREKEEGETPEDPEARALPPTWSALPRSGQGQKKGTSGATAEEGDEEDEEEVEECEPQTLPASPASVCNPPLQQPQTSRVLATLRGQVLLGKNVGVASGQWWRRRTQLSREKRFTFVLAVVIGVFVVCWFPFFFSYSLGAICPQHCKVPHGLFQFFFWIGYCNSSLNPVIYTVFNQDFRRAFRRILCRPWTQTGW
T1 sequence (P22909 whole entry): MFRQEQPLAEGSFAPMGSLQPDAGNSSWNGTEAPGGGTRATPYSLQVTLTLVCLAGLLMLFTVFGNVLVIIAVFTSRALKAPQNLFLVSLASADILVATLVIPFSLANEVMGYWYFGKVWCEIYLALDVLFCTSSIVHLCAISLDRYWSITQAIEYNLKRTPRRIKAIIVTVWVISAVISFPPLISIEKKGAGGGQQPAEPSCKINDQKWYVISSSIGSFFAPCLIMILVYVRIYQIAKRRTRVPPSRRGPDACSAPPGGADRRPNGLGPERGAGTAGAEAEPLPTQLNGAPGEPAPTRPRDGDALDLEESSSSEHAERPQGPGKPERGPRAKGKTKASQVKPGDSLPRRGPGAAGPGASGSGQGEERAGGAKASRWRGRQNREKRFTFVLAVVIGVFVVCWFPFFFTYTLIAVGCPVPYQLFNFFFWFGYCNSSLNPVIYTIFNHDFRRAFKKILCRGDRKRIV
The experiment in a line: Displacement of [3H]clonidine from alpha-2 adrenergic receptor in rat brain. The format is tissue-based. Summed up: as §1

Another assay deals with D(2) dopamine receptor (Rattus norvegicus, UniProt P61169). The experiment in a line: Displacement of [3H]haloperidol from Dopamine receptor D2 in rat brain. The format is tissue-based.
Assay [3] concerns the target Muscarinic acetylcholine receptor. The experiment in a line: Displacement of [3H]quinuclidinyl benzilate(QNB) from Muscarinic acetylcholine receptor in rat brain. The format is tissue-based. Summed up: as §1
(In general: Loss of bound radioactivity is the signal in a displacement assay; it reports binding, not function.)

Another assay relates to Mus musculus. As to the kind of experiment: Inhibition of locomotor activity in mouse after intraperitoneal administration. Type of assay: functional. As to conditions: Mus musculus, ip; read-out: ED50.

Here are results for one compound from ChEMBL document CHEMBL1124042, “Synthesis and potential antipsychotic activity of 1H-imidazo[1,2-c]pyrazolo[3,4-e]pyrimidines” (J Med Chem, 1988).

Usually IC50 stands for the point on the concentration scale where inhibition reaches its midpoint. Higher therefore signals weaker potency in that assay. As usually defined, the ED50 is the dose that gives a 50% effect, or the effect in half of the subjects.

Molecules are shown by their SMILES. Bounds are passed on as bounds.

Chain of D(2) dopamine receptor (P61169 whole entry): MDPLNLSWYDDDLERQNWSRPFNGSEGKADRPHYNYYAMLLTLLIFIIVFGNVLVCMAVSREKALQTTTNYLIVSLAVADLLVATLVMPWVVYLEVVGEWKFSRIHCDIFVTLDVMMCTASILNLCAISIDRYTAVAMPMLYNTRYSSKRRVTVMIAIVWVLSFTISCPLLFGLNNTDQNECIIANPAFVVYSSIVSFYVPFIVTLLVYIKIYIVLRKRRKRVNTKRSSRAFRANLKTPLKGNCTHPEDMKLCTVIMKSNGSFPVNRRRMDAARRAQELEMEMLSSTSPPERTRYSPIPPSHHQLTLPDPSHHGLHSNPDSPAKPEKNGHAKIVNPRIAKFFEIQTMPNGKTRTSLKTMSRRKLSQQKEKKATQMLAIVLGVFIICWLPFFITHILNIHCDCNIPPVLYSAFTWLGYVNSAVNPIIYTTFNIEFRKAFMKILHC

Consider `CCC1CN2C(C)=Nc3c(C)nn(C)c3C2=N1` (stereo not given), for which the IC50 (in assay [1]; in assay [2]; at D(2) dopamine receptor; in assay [3]) was more than 10 µM in each case. Moreover, the median effective dose (ED50) in the assay on Mus musculus stood at 23.7 mg/kg.
